Experimental data as given in ChEMBL document CHEMBL1138152, “Design and synthesis of novel hydrazide-linked bifunctional peptides as delta/mu opioid receptor agonists and CCK-1/CCK-2 receptor antagonists” (J Med Chem, 2006).

Columns and labels:
[1] = molecular target: T1, Delta-type opioid receptor (Homo sapiens, UniProt P41143); test: Displacement of [3H]DPDPE from human delta opioid receptor expressed in HN9.10 cells; format: cell-based
Summary of the method: (§1)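 Membranes (50 µg) from HN9.10 neuroblastoma cells stably expressing rat MOR or human DOR. Buffer was 50 mM Tris pH 7.4 with bacitracin, bestatin, captopril, PMSF and 1 mg/mL BSA. Radioligand was [3H]DAMGO (MOR) or [3H]DPDPE (DOR), each 1.0 nM, with 10 test concentrations. Incubated 3 h at 25 °C, in duplicate. Nonspecific binding with 10 µM naloxone. Filtration, then scintillation counting.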

Mu-type opioid receptor [2] = molecular target: T2, Mu-type opioid receptor (Rattus norvegicus, UniProt P33535); test: Displacement of [3H]DAMGO from rat mu opioid receptor expressed in HN9.10 cells; format: cell-based; summary of the method: as §1
T2 sequence (P33535 whole entry): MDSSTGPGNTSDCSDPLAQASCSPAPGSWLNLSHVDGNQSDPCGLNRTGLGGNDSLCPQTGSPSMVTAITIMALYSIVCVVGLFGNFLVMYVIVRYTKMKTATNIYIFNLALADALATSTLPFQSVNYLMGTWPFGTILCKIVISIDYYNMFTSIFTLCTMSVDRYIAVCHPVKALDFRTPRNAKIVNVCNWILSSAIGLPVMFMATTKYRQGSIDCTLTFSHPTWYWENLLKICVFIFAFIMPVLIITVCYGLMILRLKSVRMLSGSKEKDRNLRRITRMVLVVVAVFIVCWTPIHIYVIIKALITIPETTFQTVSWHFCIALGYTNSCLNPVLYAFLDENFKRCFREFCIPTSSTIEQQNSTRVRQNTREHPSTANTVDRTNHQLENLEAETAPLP

[3] = molecular target: T3, Gastrin/cholecystokinin type B receptor (Homo sapiens, UniProt P32239); test: Displacement of [125I]CCK8 from human CCK2 receptor expressed in HEK293 cells; format: cell-based
T3 sequence (P32239 whole entry): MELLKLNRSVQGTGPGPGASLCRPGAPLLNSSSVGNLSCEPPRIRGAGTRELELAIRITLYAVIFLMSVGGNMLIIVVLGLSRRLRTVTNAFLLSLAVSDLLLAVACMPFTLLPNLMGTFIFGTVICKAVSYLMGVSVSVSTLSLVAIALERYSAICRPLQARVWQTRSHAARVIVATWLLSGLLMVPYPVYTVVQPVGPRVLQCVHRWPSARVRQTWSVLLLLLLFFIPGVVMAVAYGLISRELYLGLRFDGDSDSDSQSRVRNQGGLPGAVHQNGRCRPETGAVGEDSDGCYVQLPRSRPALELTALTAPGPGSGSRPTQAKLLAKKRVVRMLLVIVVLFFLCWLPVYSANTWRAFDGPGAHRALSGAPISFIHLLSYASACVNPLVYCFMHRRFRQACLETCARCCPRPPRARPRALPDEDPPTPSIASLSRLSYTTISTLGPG

[4] = molecular target: T1, Delta-type opioid receptor; test: Inhibition of [35S]GTP-gamma-S binding to human delta opioid receptor expressed in CHO cells; format: functional, cell-based
Summary of the method: (§2)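 CHO-expressed receptor membranes (10 µg) in 50 mM HEPES pH 7.4 with EDTA, 5 mM MgCl2, 30 µM GDP, DTT, 100 mM NaCl, PMSF, BSA and 0.1 nM [35S]GTPγS. Test drug at various concentrations, duplicate or triplicate, 90 min at 30 °C. Nonspecific binding with 10 µM GTPγS.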

Mu-type opioid receptor [5] = molecular target: T2, Mu-type opioid receptor; test: (§3) Inhibition of [35S]GTP-gamma-S binding to rat mu opioid receptor expressed in CHO cells; format: functional, cell-based; conditions: read-out: EC50; summary of the method: as §2
[6] = molecular target: Delta-type opioid receptor (Mus musculus, UniProt P32300); test: Agonist activity at delta opioid receptor by inhibition of muscle contraction in electrically stimulated isolated mouse vas deferens; format: functional, tissue-based
Sequence of Delta-type opioid receptor (Mus musculus, UniProt P32300) (P32300 whole entry): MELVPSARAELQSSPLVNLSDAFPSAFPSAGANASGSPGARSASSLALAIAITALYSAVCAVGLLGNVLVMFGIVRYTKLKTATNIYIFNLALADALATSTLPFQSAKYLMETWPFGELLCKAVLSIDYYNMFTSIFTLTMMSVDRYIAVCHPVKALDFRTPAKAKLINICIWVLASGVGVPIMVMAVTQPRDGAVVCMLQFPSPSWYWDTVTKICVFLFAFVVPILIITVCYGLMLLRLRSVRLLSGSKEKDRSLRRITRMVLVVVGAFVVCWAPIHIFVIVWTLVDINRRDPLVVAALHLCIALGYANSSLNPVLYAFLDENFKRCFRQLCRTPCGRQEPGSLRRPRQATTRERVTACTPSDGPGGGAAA
Summary of the method: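 Male ICR mouse vasa deferentia in 20-mL baths, 0.5 g tension, oxygenated Mg-free Krebs at 37 °C; field stimulation 0.1 Hz, 2.0 ms single pulses, supramaximal voltage. Tissue integrity checked with DPDPE (10 nM). Compound added cumulatively until maximal inhibition. Inhibition taken as mean contraction height for 1 min before dosing versus height 3 min after. IC50 from Hill-equation fit by nonlinear least squares.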

Mu-type opioid receptor [7] = molecular target: Mu-type opioid receptor (Cavia porcellus, UniProt P97266); test: Agonist activity at mu opioid receptor by inhibition of muscle contraction in electrically stimulated isolated guinea pig ileum; format: functional, tissue-based
Sequence of Mu-type opioid receptor (Cavia porcellus, UniProt P97266) (P97266 whole entry): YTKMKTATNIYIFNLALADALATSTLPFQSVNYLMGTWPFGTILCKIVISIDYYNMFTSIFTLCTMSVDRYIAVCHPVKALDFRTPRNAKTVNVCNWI
Summary of the method: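 Longitudinal muscle–myenteric plexus strips from male Hartley guinea pig ileum, 1 g tension, oxygenated Krebs at 37 °C, 15 min equilibration. Stimulated at 0.1 Hz, 0.4 ms, supramaximal voltage. Integrity checked with PL-017 (10 nM). Compound added until maximal inhibition. Inhibition taken as contraction height 1 min before versus 3 min after dosing. IC50 from Hill-equation fit.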

[8] = molecular target: T4, Cholecystokinin receptor type A (Homo sapiens, UniProt P32238); test: Displacement of [125I]CCK8 from human CCK1 receptor expressed in HEK293 cells; format: cell-based
T4 sequence (P32238 whole entry): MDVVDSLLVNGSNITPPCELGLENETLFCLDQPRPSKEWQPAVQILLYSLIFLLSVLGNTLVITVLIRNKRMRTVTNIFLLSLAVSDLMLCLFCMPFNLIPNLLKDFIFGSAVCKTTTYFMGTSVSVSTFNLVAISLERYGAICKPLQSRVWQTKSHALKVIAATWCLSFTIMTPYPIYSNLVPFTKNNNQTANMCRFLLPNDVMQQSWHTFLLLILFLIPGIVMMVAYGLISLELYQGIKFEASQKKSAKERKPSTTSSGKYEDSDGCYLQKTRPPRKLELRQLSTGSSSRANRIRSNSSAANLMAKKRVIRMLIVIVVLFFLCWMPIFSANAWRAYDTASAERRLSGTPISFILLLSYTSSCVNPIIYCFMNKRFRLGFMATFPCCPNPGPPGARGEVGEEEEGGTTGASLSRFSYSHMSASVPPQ

[9] = molecular target: Mu-type opioid receptor (Rattus norvegicus) (UniProt P33535); test: as §3; format: functional, cell-based; summary of the method: as §2
Sequence of Mu-type opioid receptor (Rattus norvegicus) (P33535 whole entry): as the sequence (P33535 whole entry) above

[10] = molecular target: T5, Cholecystokinin receptor (Homo sapiens) (UniProt P32239+P32238); test: Agonist activity at CCK receptor of guinea pig ileum at 1 uM; format: functional, tissue-based; conditions: Cavia porcellus, target entry is the homologue from another species
Summary of the method: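 Guinea pig ileum LMMP strips (male Hartley), 20-mL baths, 1 g tension, oxygenated Krebs bicarbonate buffer, 37 °C. Tissue first challenged with 67 mM KCl to set maximal contraction. Test compound added to the bath; agonist activity taken as contraction height as a percentage of the maximal KCl contraction (A50).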

[11] = molecular target: T5, Cholecystokinin receptor (Homo sapiens); test: Antagonist activity at CCK receptor by inhibition of CCK8-induced muscle contraction in unstimulated GPI/LMMP; format: functional; conditions: Cavia porcellus; target entry is the homologue from another species
Summary of the method: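 Male Hartley guinea pig ileum LMMP strips, 1 g tension, oxygenated Krebs bicarbonate buffer, 37 °C; 67 mM KCl sets maximal contractility. Initial noncumulative CCK-8 dose-response curve built. Test compound added without electrical stimulation; 3 min later the CCK-8 curve was rebuilt at an antagonist dose giving about a 3-fold rightward shift. Ke is the antagonist concentration halving CCK-8 activity.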

T1 sequence (P41143 whole entry): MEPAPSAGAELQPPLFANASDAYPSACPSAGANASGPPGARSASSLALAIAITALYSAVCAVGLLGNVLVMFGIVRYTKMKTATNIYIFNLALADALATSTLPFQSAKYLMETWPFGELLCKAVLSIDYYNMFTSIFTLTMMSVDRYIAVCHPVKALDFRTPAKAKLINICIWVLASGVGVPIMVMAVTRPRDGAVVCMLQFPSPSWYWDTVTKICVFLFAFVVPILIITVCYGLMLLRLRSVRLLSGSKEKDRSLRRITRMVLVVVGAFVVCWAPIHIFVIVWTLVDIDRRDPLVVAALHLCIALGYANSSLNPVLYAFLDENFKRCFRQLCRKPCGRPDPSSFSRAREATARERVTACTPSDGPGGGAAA

CCCC[C@H](NC(=O)[C@H](Cc1c[nH]c2ccccc12)NC(C)=O)C(=O)N[C@@H](CC(=O)O)C(=O)N[C@@H](Cc1ccccc1)C(=O)NNC(=O)[C@H](Cc1ccccc1)NC(=O)CNC(=O)[C@@H](C)NC(=O)[C@@H](N)Cc1ccc(O)cc1
IC50 [1]: 53.7 nM
Ki [1]: 23 nM
IC50 (Mu-type opioid receptor [2]): 61.7 nM
Ki (Mu-type opioid receptor [2]): 26 nM
IC50 [3]: 1320 nM
Ki [3]: 1300 nM
EC50 [4]: 54 nM
EC50 (Mu-type opioid receptor [5]): 76 nM
IC50 [6]: 36 nM
IC50 (Mu-type opioid receptor [7]): 28 nM

CCCC[C@H](NC(=O)[C@@H](Cc1c[nH]c2ccccc12)NC(=O)OC1C2CC3CC(C2)CC1C3)C(=O)N[C@@H](CC(=O)O)C(=O)N[C@@H](Cc1ccccc1)C(=O)NNC(=O)[C@H](Cc1ccccc1)NC(=O)CNC(=O)[C@@H](C)NC(=O)[C@@H](N)Cc1ccc(O)cc1 (some centres not stated)
IC50 [1]: 7.76 nM
Ki [1]: 3.4 nM
IC50 (Mu-type opioid receptor [2]): 37.2 nM
Ki (Mu-type opioid receptor [2]): 16 nM
IC50 [8]: 575 nM
Ki [8]: 560 nM
IC50 [3]: 933 nM
Ki [3]: 930 nM
EC50 [4]: 5.6 nM
EC50 (Mu-type opioid receptor [5]): 240 nM
IC50 [6]: 84 nM
IC50 (Mu-type opioid receptor [7]): 1200 nM

CCCC[C@H](NC(=O)[C@H](CC(=O)O)NC(=O)[C@H](Cc1ccccc1)NN[C@@H](Cc1ccccc1)C(=O)NCC(=O)N[C@H](C)C(=O)N[C@@H](Cc1ccc(O)cc1)C(=O)O)C(=O)N[C@H](Cc1cn(C(=O)OC(C)(C)C)c2ccccc12)C(=O)O
Emax [4]: 100%
Emax [9]: 170%
Activity [10]: 0%
Ke [11]: 6.5 nM

CCCC[C@H](NC(=O)[C@H](Cc1c[nH]c2ccccc12)NC(C)=O)C(=O)N[C@@H](CC(=O)O)C(=O)N(C)[C@@H](Cc1ccccc1)C(=O)NNC(=O)[C@H](Cc1ccccc1)NC(=O)CNC(=O)[C@@H](C)NC(=O)[C@@H](N)Cc1ccc(O)cc1
Ki [1]: 5.2 nM
Log IC50 [1]: -7.97
Ki (Mu-type opioid receptor [2]): 5.3 nM
Log IC50 (Mu-type opioid receptor [2]): -7.96
EC50 ([4]; cho): 0.53 nM
EC50 (Mu-type opioid receptor [5]; cho): 5.2 nM
IC50 [6]: 5.1 nM
IC50 (Mu-type opioid receptor [7]): 62 nM

CCCC[C@@H](C(=O)N[C@@H](Cc1cn(C(C)=O)c2ccccc12)C(=O)O)N(C(=O)Nc1ccccc1Cl)C(=O)[C@H](CC(=O)O)NC(=O)[C@H](Cc1ccccc1)N(C)N[C@@H](Cc1ccccc1)C(=O)NCC(=O)N[C@H](C)C(=O)N[C@@H](Cc1ccc(O)cc1)C(=O)O
Emax [4]: 81%
Emax [9]: 33%
Activity [10]: 0%
Ke [11]: 150 nM

CCCC[C@H](NC(=O)[C@H](CC(=O)O)NC(=O)[C@H](Cc1ccccc1)NN[C@@H](Cc1ccccc1)C(=O)NCC(=O)N[C@H](C)C(=O)N[C@@H](Cc1ccc(O)cc1)C(=O)O)C(=O)N[C@@H](Cc1cn(C(=O)OC(C)(C)C)c2ccccc12)C(=O)O
Emax [4]: 54%
Emax [9]: 83%
Activity [10]: 0%
Ke [11]: 14 nM
